Results published in ChEMBL document CHEMBL4334424, “The winding road of the uvaretin class of natural products: from total synthesis to bioactive agent discovery” (Medchemcomm, 2019).
The source made the active and inactive calls. The calls are words filed in the database; no cut-off is given here.

Experiments:
MIA PaCa-2 [1] = test: Cytotoxicity against human MIAPaCa2 cells assessed as reduction in cell viability incubated for 72 hrs by alamar blue assay; assay type: functional, cell-based; details: MIA PaCa-2, 72 h
In short: (§1)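 Adherent cells were seeded at 1500 cells/well in 384-well plates and allowed 2–3 h to attach. Compounds in DMSO, diluted in media over 31.6 nM–200 μM, were tested in triplicate for 72 h continuous exposure at 37 °C, 5% CO2. Alamar Blue was added for the final 3 h and fluorescence read (ex 560/em 590 nm). IC50 was fitted from ≥3 independent experiments.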

U-937 [2] = test: Cytotoxicity against human U937 cells assessed as reduction in cell viability incubated for 72 hrs in presence of 6TP by alamar blue assay; assay type: functional
In short: (§2)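 Combination assay in 96-well plates with 100 μL final volume and 1% DMSO. Two test-compound concentrations were crossed with five 6TP concentrations, then cells were added (4000/well adherent, 7000/well suspension). Plates ran 72 h at 37 °C, 5% CO2, with Alamar Blue viability read-out and ≥3 independent experiments. Combination index was calculated by the Chou–Talalay method.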

A549 = test: Cytotoxicity against human A549 cells assessed as reduction in cell viability incubated for 72 hrs by alamar blue assay; assay type: functional, cell-based; details: A549, 72 h; in short: as §1
U-937 [3] = test: Cytotoxicity against human U937 cells assessed as reduction in cell viability incubated for 72 hrs by alamar blue assay; assay type: functional, cell-based; details: U-937, 72 h
In short: (§3)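 Suspension cells (2200/well, 384-well) were added directly onto compound in media with no attachment period. Compounds spanned 31.6 nM–200 μM in triplicate, with 72 h exposure at 37 °C, 5% CO2. Alamar Blue was added for the last 3 h and fluorescence read (ex 560/em 590 nm). IC50 came from ≥3 independent experiments.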

REH = test: Cytotoxicity against human REH cells assessed as reduction in cell viability incubated for 72 hrs by alamar blue assay; assay type: functional, cell-based; in short: as §3
HeLa [4] = test: Cytotoxicity against human HeLa cells assessed as reduction in cell viability incubated for 72 hrs in presence of doxorubicin by alamar blue assay; assay type: functional
In short: (§4)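 Same combination format as the 6TP study, with the cytotoxic partner (doxorubicin, etoposide or paclitaxel) combined with test compound. Cells were at 4000/well (adherent) in 100 μL, 1% DMSO, for 72 h at 37 °C, 5% CO2, with Alamar Blue viability read-out. Combination index was derived by the Chou–Talalay protocol and reported as a median.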

HCT-116 [5] = test: Cytotoxicity against human HCT116 cells assessed as reduction in cell viability incubated for 72 hrs by alamar blue assay; assay type: functional, cell-based; details: HCT-116, 72 h; in short: as §1
HeLa [6] = test: Cytotoxicity against human HeLa cells assessed as reduction in cell viability incubated for 72 hrs by alamar blue assay; assay type: functional, cell-based; in short: as §1
HCT-116 [7] = test: Cytotoxicity against human HCT116 cells assessed as reduction in cell viability incubated for 72 hrs in presence of doxorubicin by alamar blue assay; assay type: functional, cell-based; in short: as §4
HCT-116 [8] = test: Cytotoxicity against human HCT116 cells assessed as reduction in cell viability incubated for 72 hrs in presence of 6TP by alamar blue assay; assay type: functional, cell-based; in short: as §2
HCT-116 [9] = test: Cytotoxicity against human HCT116 cells assessed as reduction in cell viability incubated for 72 hrs in presence of etoposide by alamar blue assay; assay type: functional, cell-based; in short: as §4
MIA PaCa-2 [10] = test: Cytotoxicity against human MIAPaCa2 cells assessed as cell viability at 5 uM incubated for 72 hrs in presence of 10 uM 6TP by alamar blue assay (reference value: 6.9 %); assay type: functional; in short: as §2
MIA PaCa-2 [11] = test: Cytotoxicity against human MIAPaCa2 cells assessed as combinational index at 2.5 uM incubated for 72 hrs in presence of 200 uM 6TP by alamar blue assay; assay type: functional; in short: as §2
MIA PaCa-2 [12] = test: Cytotoxicity against human MIAPaCa2 cells assessed as combinational index at 5 uM incubated for 72 hrs in presence of 200 uM 6TP by alamar blue assay; assay type: functional; in short: as §2
MIA PaCa-2 [13] = test: Cytotoxicity against human MIAPaCa2 cells assessed as cell viability at 2.5 uM incubated for 72 hrs by alamar blue assay (reference value: 0 %); assay type: functional; details: MIA PaCa-2, 72 h, read-out: Activity; in short: as §2
MIA PaCa-2 [14] = test: Cytotoxicity against human MIAPaCa2 cells assessed as combinational index at 5 uM incubated for 72 hrs in presence of 25 uM 6TP by alamar blue assay; assay type: functional; in short: as §2
MIA PaCa-2 [15] = test: Cytotoxicity against human MIAPaCa2 cells assessed as cell viability at 5 uM incubated for 72 hrs in presence of 100 uM 6TP by alamar blue assay (reference value: 30.7 %); assay type: functional; in short: as §2
MIA PaCa-2 [16] = test: Cytotoxicity against human MIAPaCa2 cells assessed as cell viability at 5 uM incubated for 72 hrs by alamar blue assay (reference value: 0 %); assay type: functional; details: MIA PaCa-2, 72 h, read-out: Activity; in short: as §2
MIA PaCa-2 [17] = test: Cytotoxicity against human MIAPaCa2 cells assessed as cell viability at 5 uM incubated for 72 hrs in presence of 50 uM 6TP by alamar blue assay (reference value: 13.8 %); assay type: functional; in short: as §2
MIA PaCa-2 [18] = test: Cytotoxicity against human MIAPaCa2 cells assessed as combinational index at 5 uM incubated for 72 hrs in presence of 50 uM 6TP by alamar blue assay; assay type: functional; in short: as §2
MIA PaCa-2 [19] = test: Cytotoxicity against human MIAPaCa2 cells assessed as cell viability at 2.5 uM incubated for 72 hrs in presence of 25 uM 6TP by alamar blue assay (reference value: 6.4 %); assay type: functional; in short: as §2
MIA PaCa-2 [20] = test: Cytotoxicity against human MIAPaCa2 cells assessed as combinational index at 2.5 uM incubated for 72 hrs in presence of 50 uM 6TP by alamar blue assay; assay type: functional; in short: as §2
MIA PaCa-2 [21] = test: Cytotoxicity against human MIAPaCa2 cells assessed as cell viability at 2.5 uM incubated for 72 hrs in presence of 50 uM 6TP by alamar blue assay (reference value: 13.8 %); assay type: functional; in short: as §2
MIA PaCa-2 [22] = test: Cytotoxicity against human MIAPaCa2 cells assessed as cell viability at 2.5 uM incubated for 72 hrs in presence of 100 uM 6TP by alamar blue assay (reference value: 30.7 %); assay type: functional; in short: as §2
MIA PaCa-2 [23] = test: Cytotoxicity against human MIAPaCa2 cells assessed as cell viability at 2.5 uM incubated for 72 hrs in presence of 10 uM 6TP by alamar blue assay (reference value: 6.9 %); assay type: functional; in short: as §2
MIA PaCa-2 [24] = test: Cytotoxicity against human MIAPaCa2 cells assessed as combinational index at 2.5 uM incubated for 72 hrs in presence of 100 uM 6TP by alamar blue assay; assay type: functional; in short: as §2
MIA PaCa-2 [25] = test: Cytotoxicity against human MIAPaCa2 cells assessed as cell viability at 5 uM incubated for 72 hrs in presence of 25 uM 6TP by alamar blue assay (reference value: 6.4 %); assay type: functional; in short: as §2
MIA PaCa-2 [26] = test: Cytotoxicity against human MIAPaCa2 cells assessed as combinational index at 5 uM incubated for 72 hrs in presence of 100 uM 6TP by alamar blue assay; assay type: functional; in short: as §2
MIA PaCa-2 [27] = test: Cytotoxicity against human MIAPaCa2 cells assessed as combinational index at 2.5 uM incubated for 72 hrs in presence of 25 uM 6TP by alamar blue assay; assay type: functional; in short: as §2
HCT-116 [28] = test: Cytotoxicity against human HCT116 cells assessed as reduction in cell viability incubated for 72 hrs in presence of paclitaxel by alamar blue assay; assay type: functional, cell-based; in short: as §4

Structure (SMILES)	IC50 (MIA PaCa-2 [1]) [µM]	IC50 (A549) [µM]	IC50 (U-937 [3]) [µM]	IC50 (REH) [µM]	IC50 (HCT-116 [5]) [µM]	IC50 (HeLa [6]) [µM]	also measured
COc1cc(OC)c(C(=O)CCc2ccccc2)c(OC)c1Cc1ccccc1O	> 20	> 20	> 20	> 20	> 20	> 20	CI (U-937 [2]): 0.22; CI (HeLa [4]): 0.11
CC(=O)c1c(O)cc(O)cc1O [2,4,6-TRIHYDROXYACETOPHENONE]	> 20	> 20	> 20	> 20	> 20	> 20	
COCOc1cc(OC)cc(OC)c1C(C)=O	> 20	16.9	13.3	> 20	> 20	14	
COc1cc(OC)c(C(C)=O)c(OC)c1	14.3	9.8	7.2	> 20	> 20	3.8	
COc1cc(OC)c(C(=O)/C=C/c2ccccc2)c(OC)c1	> 20	4.3	6.7	> 20	> 20	5.2	
COc1cc(OC)c(C(=O)/C=C/c2ccccc2)c(O)c1Cc1ccccc1O	> 20	5.8	6.8	9.7	> 20	3.1	
COc1cc(O)c(Cc2ccccc2O)c(O)c1C(=O)/C=C/c1ccccc1	5.1	4.3	2.3	> 20	19.5	4.6	Activity (HCT-116 [7]): inactive; Activity (HCT-116 [8]): inactive; Activity (HCT-116 [9]): inactive
C=CCOc1ccccc1Cc1c(OC)cc(OC)c(C(=O)/C=C/c2ccccc2)c1OC	9.4	8.5	7.5	12.6	> 20	5.8	
COCOc1cc(O)c(C(C)=O)c(OCOC)c1	> 20	> 20	7.4	> 20	> 20	12.2	
COCOc1cc(O)c(C(=O)/C=C/c2ccccc2)c(OCOC)c1	7.8	> 20	> 20	> 20	> 20	16.7	Activity (MIA PaCa-2 [10]): 8.1%; CI (MIA PaCa-2 [11]): 2.16; CI (MIA PaCa-2 [12]): 1.43; viability at 2.5 µM (MIA PaCa-2 [13]): 6.1%; CI (MIA PaCa-2 [14]): 1.13; Activity (MIA PaCa-2 [15]): 19.9%; viability at 5 µM (MIA PaCa-2 [16]): 7.2%; Activity (MIA PaCa-2 [17]): 13%; CI (MIA PaCa-2 [18]): 1.87; Activity (MIA PaCa-2 [19]): 7.2%; CI (MIA PaCa-2 [20]): 2.04; Activity (MIA PaCa-2 [21]): 9.7%; Activity (MIA PaCa-2 [22]): 15.2%; Activity (MIA PaCa-2 [23]): 7%; CI (MIA PaCa-2 [24]): 2.18; Activity (MIA PaCa-2 [25]): 8.2%; CI (MIA PaCa-2 [26]): 1.42; CI (MIA PaCa-2 [27]): 1.21
COc1cc(O)c(C(=O)/C=C/c2ccccc2)c(OC)c1 [FLAVOKAWAIN B]	18.2	19.7	> 20	> 20	> 20	> 20	
COCOc1cc(OCOC)c(C(C)=O)c(OCOC)c1	6.1	> 20	11.7	> 20	> 20	> 20	
COc1cc(OC)c(C(=O)/C=C/c2ccccc2)c(OC)c1Cc1ccccc1O	4.1	9.3	4.2	> 20	18.6	2.7	Activity (HCT-116 [28]): inactive; Activity (HCT-116 [8]): inactive; CI (HeLa [4]): 0.12; Activity (HCT-116 [9]): inactive
COCOc1cc(OC)cc(OC)c1C(=O)/C=C/c1ccccc1	5.6	3.5	2.5	19.4	> 20	4.8	
COc1cc(O)c(C(C)=O)c(OC)c1 [XANTHOXYLIN]	> 20	> 20	> 20	> 20	> 20	18.7	
COCOc1cc(OCOC)c(C(=O)/C=C/c2ccccc2)c(OCOC)c1	11.8	8.4	8.1	> 20	> 20	11.5	Activity (MIA PaCa-2 [10]): 18.4%; CI (MIA PaCa-2 [11]): 1.79; CI (MIA PaCa-2 [12]): 2.09; viability at 2.5 µM (MIA PaCa-2 [13]): 21.1%; CI (MIA PaCa-2 [14]): 0.47; Activity (MIA PaCa-2 [15]): 19.3%; viability at 5 µM (MIA PaCa-2 [16]): 20%; Activity (MIA PaCa-2 [17]): 17%; CI (MIA PaCa-2 [18]): 0.57; Activity (MIA PaCa-2 [19]): 15%; CI (MIA PaCa-2 [20]): 0.56; Activity (MIA PaCa-2 [21]): 16.9%; Activity (MIA PaCa-2 [22]): 17.6%; Activity (MIA PaCa-2 [23]): 14.2%; CI (MIA PaCa-2 [24]): 0.96; Activity (MIA PaCa-2 [25]): 17.3%; CI (MIA PaCa-2 [26]): 1.01; CI (MIA PaCa-2 [27]): 0.24
COc1cc(O)c(Cc2ccccc2O)c(O)c1C(=O)CCc1ccccc1 [UVARETIN]	2	2.2	3.6	11.3	> 20	3.7	Activity (HCT-116 [7]): inactive; Activity (HCT-116 [8]): inactive; Activity (HCT-116 [9]): inactive
